PMI act = activators of human PMI, primary screen, biochemical, fluorescence intensity, near-Km mannose 6-phosphate; activation factor at 20 µM; AID 1214, 2008; purified human PMI, coupled resazurin fluorescence, 20 min; stronger effect = higher value; 1 = vehicle control, 0 substrate-free wells; Mannose-6-phosphate isomerase (Homo sapiens), P34949; actives 0.005% (n = 190,000);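 active = activation factor of 2 or more at 20 µM, relative to plate controls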
PMI act hi M6P = human PMI activators, high substrate, primary screen, biochemical, fluorescence intensity, near-saturating mannose 6-phosphate; Mannose-6-phosphate isomerase (Homo sapiens), P34949; coupled PMI enzyme assay, resazurin fluorescence, 20 min; stronger effect = higher value; 1 = untreated enzyme, 0 = substrate-free blank; activation factor at 20 µM; actives 0.34% (n = 190,000); AID 1216, 2008;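 active = activation factor of 2 or more at 20 µM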
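Test system: human PMI in coupled enzyme assay; Input: PMI at 15 ng/mL final; Medium: HEPES buffer, pH 7.4; Schedule: 20 min incubation at room temperature; Technique: resorufin fluorescence at Ex 544/Em 590 nm; Compound: 20 µM single dose; Probe or stimulus: Near-saturating mannose-6-phosphate, 1.0 mM.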
TNAP act hi DEA = TNAP activators at high phosphate acceptor level, primary screen, biochemical, luminescence, uHTS. purified TNAP, CDP-star luminescence, 1 M DEA, 30 min; stronger effect = higher value; 0 = EDTA background, 1 = DMSO-only activity. activation factor at 20 µM. 200,000 tested, under 10 active. AID 1136, 2008;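 active = activation factor at least 2 at 20 µM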
Target sequence (P05186 whole entry, looked up): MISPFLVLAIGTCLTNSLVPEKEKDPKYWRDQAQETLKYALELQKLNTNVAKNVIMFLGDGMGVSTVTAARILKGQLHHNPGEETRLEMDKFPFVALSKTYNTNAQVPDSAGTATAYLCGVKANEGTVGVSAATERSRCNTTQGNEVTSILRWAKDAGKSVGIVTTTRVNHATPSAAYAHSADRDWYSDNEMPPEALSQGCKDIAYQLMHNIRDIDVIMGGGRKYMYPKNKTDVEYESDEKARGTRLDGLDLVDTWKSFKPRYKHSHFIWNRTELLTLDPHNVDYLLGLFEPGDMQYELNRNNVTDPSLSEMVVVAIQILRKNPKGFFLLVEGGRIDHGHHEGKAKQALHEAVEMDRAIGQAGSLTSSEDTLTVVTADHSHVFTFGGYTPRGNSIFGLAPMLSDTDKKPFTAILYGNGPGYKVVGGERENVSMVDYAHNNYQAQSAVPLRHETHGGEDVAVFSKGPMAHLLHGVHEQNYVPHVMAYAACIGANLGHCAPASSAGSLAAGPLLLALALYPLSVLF
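Test system – human TNAP · Doses – 20 µM single point · Incubation – 30 min, room temperature · Signal – luminescent substrate turnover signal · Read-out basis – activation factor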
TNAP inh hiacc = human TNAP enzyme inhibitors, primary screen, biochemical, luminescent, high phosphate acceptor level, uHTS. actives 0.03% (n = 200,000). inhibition, % at 20 µM. Alkaline phosphatase, tissue-nonspecific isozyme (Homo sapiens), P05186. purified TNAP, CDP-star luminescence, 1 M DEA;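 active = over 50% inhibition of tissue-nonspecific alkaline phosphatase at 20 µM in the single-dose screen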;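 note: plate controls were DMSO wells for no effect and EDTA-quenched wells as full inhibition for full effect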
TNAP inh noacc = human TNAP enzyme inhibitors, primary screen, biochemical, luminescent, no phosphate acceptor, uHTS. Alkaline phosphatase, tissue-nonspecific isozyme (Homo sapiens), P05186. purified TNAP, CDP-star luminescence, 30 min. inhibition, % at 20 µM. actives 0.26% (n = 200,000). AID 1012, 2008;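 active = tissue-nonspecific alkaline phosphatase inhibition above about 50% at 20 µM in the single-dose screen, limit read from the data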;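 note: 0% = DMSO negative control and 100% = EDTA positive control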
Numbers without * were called inactive. The list is not random: actives were taken first. Their share in the collection is about 0.62%.

SMILES | PMI act | PMI act hi M6P | TNAP act hi DEA | TNAP inh hiacc | TNAP inh noacc
CC1=CC(=C2C(=O)NC(=O)NC2=O)C=C(C(F)(F)F)N1Cc1ccccc1 | 1 | 1.1 | 1 | -4.4 | -7.9
CCCCC(C)C(OC(=O)CC(CC(=O)O)C(=O)O)C(CC(C)CC(O)CCCCC(O)CC(O)C(C)N)OC(=O)CC(CC(=O)O)C(=O)O (centres undefined) | 1.1 | 1 | 1 | 0.7 | -7.4
O=c1[nH]c(O)c(/C=C2\C=NN=C2c2ccccc2)c(=O)[nH]1 | 1.1 | 1.2 | 1 | 1.3 | 51.3*
NCCCCCC(=O)OC1N=C(c2ccccc2Cl)c2cc(Br)ccc2NC1=O (centres undefined) | 1 | 1 | 1 | 2.8 | 2.4
C=CCN1C(=O)NC(=O)/C(=C/c2cccn2C)C1=O | 1 | 1 | 1.1 | -5.6 | -7.7
C=CCN1C(=O)NC(=O)/C(=C/c2ccoc2)C1=O | 1.6 | 2.2* | 1 | -2.7 | -2.2
CC1=CC(=C2C(=O)NC(=S)NC2=O)C=C(C(F)(F)F)N1Cc1ccccc1 | 1.7 | 2* | 0.9 | 6.4 | 1.2
Cc1ccc(N2C(=O)NC(=O)C3(Cc4ccccc4N4CCN(c5ccccc5)CC43)C2=O)cc1 (centres undefined) | 1.6 | 2.2* | 1 | -1.1 | 10.4
CCn1c(O)c(/C=N/NC(=O)c2ccncc2)c(=O)[nH]c1=S | 1 | 1.2 | 0.9 | 7.8 | 84.1*
Cc1cccc(N2C(=O)/C(=C/c3ccc(N4CCN(C)CC4)o3)C(=O)NC2=S)c1C | 1 | 0.9 | 0.7 | 32.2 | 51.4*
Cc1ccc2c(c1)CC1(CN2C)C(=O)NC(=O)N(CCc2ccccc2)C1=O (centres undefined) | 1.8 | 2.1* | 1 | -1.0 | -2.5
O=C(CN1CCCCC1)c1cccc(Br)c1 | 1.5 | 1.4 | 1 | 3.9 | 3.6
CCOc1ccc(CC2(CCc3ccncc3)C(=O)NC(=O)NC2=O)cc1 | 1 | 1 | 1 | -1.0 | -4.4
Cc1cccc(NC(=O)C(C)N2CC=C(c3ccccc3)CC2)c1 (centres undefined) | 1 | 1 | 1 | -1.4 | -9.8
CN1/C(=C\C=C2C(=O)NC(=S)NC2=O)C(C)(C)c2ccccc21 | 1.1 | 1.1 | 0.5 | 47.1 | 34.6
O=C1CCN(C(=O)C(Cl)Cl)N1 | 1.1 | 1 | 1 | -0.4 | 2.3
N#CC(C#N)=C(N)c1cccnc1 | 0.9 | 0.9 | 1 | 0.0 | 3.3
CCC(C)n1c(O)c(/C=N/NC(=O)c2ccncc2)c(=O)[nH]c1=S (centres undefined) | 1.1 | 1.3 | 1 | -2.9 | 74.7*
CCOc1ccc(N2C(=O)/C(=C\c3cccs3)C(=O)NC2=S)cc1 | 1.6 | 2.2* | 1 | -3.2 | 15.5
Cn1cc2c([N+](=O)[O-])cc([N+](=O)[O-])cc2n1 | 1 | 0.6 | 0.9 | 5.3 | -6.0
CNC(=S)N1CC2CC(C1)c1cccc(=O)n1C2 (centres undefined) | 1 | 1 | 1 | -3.7 | -3.9
CCOC(=O)C(NC(C)=O)C(OC(C)=O)c1cccc(N(CCCl)CCCl)c1 (centres undefined) | 1.6 | 2* | 1 | -2.3 | -7.7
Cn1cnc([N+](=O)[O-])c1Sc1ccc([N+](=O)[O-])cc1 | 1.4 | 2* | 1 | 2.0 | -0.2
CN1CC[C@]2(c3cccc(O)c3)Cc3nc4ccccc4cc3C[C@H]2C1 | 1.1 | 1.1 | 1 | 2.4 | 1.4
CN(C)c1ccc(C=C2C(=O)NC(=O)NC2=O)cc1[N+](=O)[O-] | 1.1 | 1.2 | 1 | 4.8 | -1.5
SMILES | PMI act | PMI act hi M6P | TNAP act hi DEA | TNAP inh hiacc | TNAP inh noacc
O=C(CN1CCCCC1)c1ccccc1F | 1.6 | 2.3* | 1.1 | -7.1 | -13.6
CN(C)c1ccc(C=C2C(=O)NC(=S)NC2=O)cc1[N+](=O)[O-] | 1.5 | 2.1* | 0.9 | 9.4 | -1.2
O=C1NC(=O)C2(Cc3ccccc3N3CCCC32)C(=O)N1c1cccc(Cl)c1 (centres undefined) | 1.6 | 1.6 | 1 | 0.9 | -4.7
CCc1c(C)nc(N)nc1N1N=C1SCCOc1ccccc1 | 1.1 | 1.1 | 1 | -3.8 | 2.3
O=C(CN1CCCCC1)c1ccccc1Cl | 1.7 | 2* | 1 | -0.9 | -3.2
O=c1[nH]c(=S)n(C2CC2)c(O)c1/C=N/Nc1ccccc1 | 1.6 | 2* | 1 | -0.3 | -7.7
O=C(N/N=C/C1C(=O)NC(=S)N(c2ccccc2)C1=O)c1cc(Br)c(O)c(Br)c1 (centres undefined) | 1.2 | 1.7 | 1 | 0.1 | 74.9*
CC(=O)c1ccc(OC(C)C)c(Cc2c(O)[nH]c(=S)[nH]c2=O)c1 | 1.5 | 2.1* | 1.1 | -8.4 | -14.0
Cc1c(C(=O)C(=O)N2CCC3(CC2)OCCO3)c2ccccc2n1C | 0.9 | 0.9 | 1 | 0.4 | 1.5
CCc1ccccc1N1C(=O)/C(=C/c2ccc(N3CCN(C)CC3)o2)C(=O)NC1=S | 1 | 0.9 | 0.6 | 43.9 | 51.0*
CCOC(=O)c1c(/N=C/C2C(=O)NC(=S)NC2=O)sc2c1CCC2 | 1.6 | 2.1* | 1 | 0.8 | -23.4
O=c1[nH]c(=S)n(C2CC2)c(O)c1/C=N/Nc1cccc2ccccc12 | 1.3 | 1.2 | 0.9 | 8.9 | 7.3
O=C1NC(=O)N(c2ccc3c(c2)OCO3)C(=O)/C1=C\c1ccc(N2CCCCC2)o1 | 0.9 | 1 | 0.6 | 42.3 | 39.5
O=C1N(c2ccc(Cl)cc2)C(c2cccnc2)N2CCCN12 (centres undefined) | 1.1 | 1 | 1 | -0.2 | -8.3
Cn1cccc1/C=C1/C(=O)NC(=O)N(Cc2ccccc2)C1=O | 1.1 | 1 | 1 | 1.6 | 2.3
O=C1NC(=O)N(Cc2ccccc2)C(=O)/C1=C\c1ccco1 | 1.6 | 2.3* | 1 | -3.9 | -5.0
CCC(C)n1c(O)c(/C=N/Nc2ccccc2)c(=O)[nH]c1=S (centres undefined) | 1.7 | 2.7* | 0.9 | 11.0 | -8.0
C=CCC1C(=O)NC(=S)NC1=O | 1.6 | 2* | 1 | -0.6 | 0.3
CCCCC(=O)N/N=C/c1c(O)n(Cc2ccco2)c(=O)[nH]c1=O | 0.9 | 1.2 | 1 | 1.4 | 69.4*
NS(=O)(=O)c1cccc(N2CCNCC2)c1 | 1.1 | 1.1 | 1 | -4.4 | 0.6
CC1(C)OC(c2ccccc2)=C/C(=C/C=C2C(=O)NC(=S)NC2=O)O1 | 1.3 | 1.7 | 0.9 | 9.6 | 58.7*
Cc1c(C(=O)N2CCC3(CC2)OCCO3)sc2ncnc(N3CCc4ccccc4C3)c12 | 1 | 0.9 | 1.1 | -5.7 | -15.6
O=C(CN1CCCCC1)c1ccc(OC(F)F)cc1 | 1.2 | 1.2 | 1 | -2.8 | -13.8

Compound activity deposited in PubChem BioAssay by Sanford-Burnham Center for Chemical Genomics.
